Laboratory results reported in ChEMBL document CHEMBL3526048, “In vitro metabolism of rivoglitazone, a novel peroxisome proliferator-activated receptor γ agonist, in rat, monkey, and human liver microsomes and freshly isolated hepatocytes” (Drug Metab Dispos, 2011).

Columns and labels:
[1] = Drug metabolism in rat hepatocytes assessed as formation of 2-amino-3-((1-carboxy-2-(4-((6-methoxy-1-methyl-1H-benzo[d]imidazol-2-yl)methoxy)phenyl)ethyl)disulfanyl)propanoic acid at 30 uM after 3 hrs by radio-HPLC/LC-MS/MS analysis; assay type: ADME, cell-based, Hepatocyte
[2] = Drug metabolism in rat hepatocytes assessed as formation of 5-hydroxy-5-(4-((6-methoxy-1-methyl-1H-benzo[d]imidazol-2-yl)methoxy)benzyl)thiazolidine-2,4-dione at 30 uM after 3 hrs by radio-HPLC/LC-MS/MS analysis in presence of NADPH-generating system and NADPH-generating system/SAM; assay type: ADME, cell-based, Hepatocyte
[3] = target: T1, UDP-glucuronosyltransferase 1A3 (Homo sapiens, UniProt P35503); experiment: Activity of human UGT1A3 expressed in microsomes isolated from baculovirus infected insect cell assessed as enzyme-mediated 2-((4-((2,4-dioxothiazolidin-5-yl)methyl)phenoxy)methyl)-1-methyl-1H-benzo[d]imidazol-6-yl hydrogen sulfate formation at 20 uM after 4 hrs by radio-HPLC/LC-MS/MS analysis; assay type: ADME
T1 sequence (P35503 whole entry): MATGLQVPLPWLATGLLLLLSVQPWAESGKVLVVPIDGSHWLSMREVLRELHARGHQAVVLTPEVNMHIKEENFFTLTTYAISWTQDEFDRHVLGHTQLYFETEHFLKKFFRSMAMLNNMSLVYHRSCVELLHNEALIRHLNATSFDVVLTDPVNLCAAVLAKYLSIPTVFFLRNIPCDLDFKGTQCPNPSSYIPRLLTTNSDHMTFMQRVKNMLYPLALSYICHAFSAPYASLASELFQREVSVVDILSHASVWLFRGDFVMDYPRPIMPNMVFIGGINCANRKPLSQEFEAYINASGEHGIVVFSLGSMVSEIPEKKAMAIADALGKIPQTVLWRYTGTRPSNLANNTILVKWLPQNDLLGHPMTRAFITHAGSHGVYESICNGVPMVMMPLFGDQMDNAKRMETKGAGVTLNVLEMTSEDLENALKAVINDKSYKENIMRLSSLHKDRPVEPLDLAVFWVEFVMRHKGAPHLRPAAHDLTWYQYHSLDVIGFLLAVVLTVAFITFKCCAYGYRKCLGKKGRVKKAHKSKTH
Method in brief: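 Alamethicin (50 μg/mg protein, 15 min on ice) pretreated expressed human UGT microsomes (1 mg/ml protein) from baculovirus-infected insect cells. Incubation with [¹⁴C]rivoglitazone (20 μM) in 100 mM Tris-HCl (pH 7.5) with 10 mM MgCl₂, started by 5 mM UDPGA, 4 h at 37°C with shaking. UGT insect-cell control supersomes were run alongside. Acetonitrile stop, concentrated supernatant analysed by radio-HPLC, LC-MS and LC-MS/MS.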

[4] = Drug metabolism in cynomolgus monkey liver microsomes assessed as formation of 2-((4-((2,4-dioxothiazolidin-5-yl)methyl)phenoxy)methyl)-1-methyl-1H-benzo[d]imidazol-6-yl hydrogen sulfate at 20 uM by radio-HPLC/LC-MS/MS analysis; assay type: ADME, Macaca fascicularis
[5] = target: T2, Cytochrome P450 1A2 (Homo sapiens, UniProt P05177); experiment: Activity of human CYP1A2 expressed in microsomes isolated from baculovirus infected insect cell assessed as enzyme-mediated 2-mercapto-3-(4-((6-methoxy-1-methyl-1H-benzo[d]imidazol-2-yl)methoxy)phenyl)propanoic acid formation at 20 uM after 2 hrs by radio-HPLC/LC-MS/MS analysis in presence of NADPH-generating system; assay type: ADME
T2 sequence (P05177 whole entry): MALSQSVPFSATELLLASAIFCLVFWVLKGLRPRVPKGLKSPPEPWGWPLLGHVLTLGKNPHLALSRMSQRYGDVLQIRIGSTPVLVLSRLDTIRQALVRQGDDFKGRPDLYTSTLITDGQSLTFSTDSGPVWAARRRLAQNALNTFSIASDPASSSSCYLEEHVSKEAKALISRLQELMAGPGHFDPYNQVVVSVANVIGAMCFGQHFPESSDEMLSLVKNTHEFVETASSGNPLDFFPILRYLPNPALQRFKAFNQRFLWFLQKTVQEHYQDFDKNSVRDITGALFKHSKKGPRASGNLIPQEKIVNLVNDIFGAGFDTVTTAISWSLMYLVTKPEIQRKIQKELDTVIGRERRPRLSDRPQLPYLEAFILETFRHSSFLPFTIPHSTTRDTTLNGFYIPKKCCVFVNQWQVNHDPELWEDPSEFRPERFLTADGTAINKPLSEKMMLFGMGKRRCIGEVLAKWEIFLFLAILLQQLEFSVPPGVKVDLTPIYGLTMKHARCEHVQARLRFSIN
Method in brief: (§1)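 Baculovirus/insect-cell microsomes expressing single human CYPs, 1 mg/ml protein, with 50 mM potassium phosphate (pH 7.4) or 100 mM Tris-HCl (pH 7.5). NADPH-generating system: 2 mM NADP⁺, 20 mM glucose 6-phosphate, 2 units/ml G6PDH, 10 mM MgCl₂. [¹⁴C]rivoglitazone at 20 μM, 2 h at 37°C with shaking. Control used insect-cell control supersomes. Stopped with acetonitrile; supernatant concentrated under nitrogen; metabolites analysed by radio-HPLC, LC-MS and LC-MS/MS.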

[6] = target: T3, Cytochrome P450 2C8 (Homo sapiens, UniProt P10632); experiment: Activity of human CYP2C8 expressed in microsomes isolated from baculovirus infected insect cell assessed as enzyme-mediated 2-amino-3-((1-carboxy-2-(4-((6-methoxy-1-methyl-1H-benzo[d]imidazol-2-yl)methoxy)phenyl)ethyl)disulfanyl)propanoic acid formation at 20 uM after 2 hrs by radio-HPLC/LC-MS/MS analysis; assay type: ADME; method in brief: as §1
T3 sequence (P10632 whole entry): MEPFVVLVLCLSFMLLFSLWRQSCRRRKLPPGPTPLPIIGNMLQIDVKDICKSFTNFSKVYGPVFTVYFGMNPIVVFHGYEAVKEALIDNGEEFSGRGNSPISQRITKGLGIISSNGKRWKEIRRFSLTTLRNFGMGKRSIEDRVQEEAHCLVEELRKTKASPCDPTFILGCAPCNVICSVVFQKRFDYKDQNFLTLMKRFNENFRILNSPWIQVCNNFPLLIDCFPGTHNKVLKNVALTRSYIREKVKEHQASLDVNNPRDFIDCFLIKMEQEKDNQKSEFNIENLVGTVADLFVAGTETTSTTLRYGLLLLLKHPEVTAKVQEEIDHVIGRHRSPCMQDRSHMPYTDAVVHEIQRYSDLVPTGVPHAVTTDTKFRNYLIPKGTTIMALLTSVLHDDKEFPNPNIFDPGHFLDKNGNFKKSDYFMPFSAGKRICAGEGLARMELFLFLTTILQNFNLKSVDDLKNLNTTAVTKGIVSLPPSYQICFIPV

[7] = Drug metabolism in monkey hepatocytes assessed as formation of 3-(4-((6-methoxy-1-methyl-1H-benzo[d]imidazol-2-yl)methoxy)phenyl)-2-(methylsulfinyl)propanamide at 30 uM after 3 hrs by radio-HPLC/LC-MS/MS analysis in presence of NADPH-generating system/SAM; details: cynomolgus monkey
[8] = Drug metabolism in monkey hepatocytes assessed as formation of (2S,3S,4S,5R,6R)-3,4,5-trihydroxy-6-(5-(4-((6-methoxy-1-methyl-1H-benzo[d]imidazol-2-yl)methoxy)benzyl)-2,4-dioxothiazolidin-3-yl)tetrahydro-2H-pyran-2-carboxylic acid at 30 uM after 3 hrs by radio-HPLC/LC-MS/MS analysis; details: cynomolgus monkey

Drug metabolism [1]: metabolite_not_detected
Drug metabolism [2]: metabolite_detected
Drug metabolism [3]: metabolite_not_detected
Drug metabolism [4]: metabolite_not_detected
Drug metabolism [5]: metabolite_detected
Drug metabolism [6]: metabolite_not_detected
Drug metabolism [7]: metabolite_not_detected
Drug metabolism [8]: metabolite_detected
Structure (SMILES): COc1ccc2nc(COc3ccc(C[14CH]4SC(=O)NC4=O)cc3)n(C)c2c1.Cl (racemic)
